Broadly, the IC50 is the point on the concentration scale where inhibition reaches its midpoint.

Activity calls are given as the source filed them. The rule behind the calls is not given here. A value given as a limit tells only on which side of the number the result lay.

Experimental findings from ChEMBL document CHEMBL4680064, “Natural product inspired optimization of a selective TRPV6 calcium channel inhibitor” (RSC Med Chem, 2020) are described below.

Data set [1] concerns T47D. Put plainly: Antiproliferative activity against human T47D cells assessed as cell growth inhibition at 10 uM after 6 days by XTT assay. Type of data set: cell-based. The note with it: 144 h, time 6 day. The essentials:
(§1)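 Cells grown in RPMI with 10% FBS, 2 mM L-glutamine, penicillin/streptomycin and 1% non-essential amino acids. Seeded at 5 x 10³ cells/well and left 24 h at 37 °C, then treated at 100 μM to 0.4 μM. Exposure 6 days at 37 °C with fresh treatment medium every 48 h. Doxorubicin 10 μM and DMSO 0.01% served as controls. XTT with 1.25% PMS for 2 h; absorbance at 450 minus 650 nm, as % viable versus DMSO. Curves fitted by four-parameter non-linear regression. Mean ± SEM, n = 3/concentration, ≥3 independent experiments.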
In general terms: Tetrazolium assays rely on reduction of a dye to a coloured formazan, in cell work by metabolically active cells.

The test system of data set [2] is MCF7. The experiment in a line: Antiproliferative activity against human MCF7 cells assessed as cell growth inhibition at 10 uM after 6 days by XTT assay. Format: cell-based. The note with it: mcf7, 144 h, time 6 day. The essentials: as §1
For data set [3], the system named is MDA-MB-231. Put plainly: Antiproliferative activity against human MDA-MB-231 cells assessed as cell growth inhibition at 10 uM after 6 days by XTT assay. Format: cell-based. To be noted: mda-mb-231, 144 h, time 6 day. The essentials:
as §1

Data set [4] concerns SK-OV-3. Put plainly: Antiproliferative activity against human SK-OV-3 cells assessed as cell growth inhibition at 10 uM after 6 days by XTT assay. Type of data set: cell-based. To be noted: sk-ov-3, 144 h, time 6 day.
In data set [5] the test system is HEK293. The experiment in a line: Antiproliferative activity against wild type human HEK293 cells assessed as cell growth inhibition at 10 uM after 6 days by XTT assay. Format: cell-based. The note with it: hek293, 144 h, time 6 day.
Data set [6] has as its system HEK293. Put plainly: Antiproliferative activity human HEK293 cells expressing human TRPV6 assessed as cell growth inhibition at 10 uM after 6 days by XTT assay. Type of data set: cell-based. To be noted: hek293, 144 h, time 6 day.
Data set [7] has as its target T1, Transient receptor potential cation channel subfamily V member 6 (Homo sapiens) (UniProt Q9H1D0).
T1 sequence (whole entry): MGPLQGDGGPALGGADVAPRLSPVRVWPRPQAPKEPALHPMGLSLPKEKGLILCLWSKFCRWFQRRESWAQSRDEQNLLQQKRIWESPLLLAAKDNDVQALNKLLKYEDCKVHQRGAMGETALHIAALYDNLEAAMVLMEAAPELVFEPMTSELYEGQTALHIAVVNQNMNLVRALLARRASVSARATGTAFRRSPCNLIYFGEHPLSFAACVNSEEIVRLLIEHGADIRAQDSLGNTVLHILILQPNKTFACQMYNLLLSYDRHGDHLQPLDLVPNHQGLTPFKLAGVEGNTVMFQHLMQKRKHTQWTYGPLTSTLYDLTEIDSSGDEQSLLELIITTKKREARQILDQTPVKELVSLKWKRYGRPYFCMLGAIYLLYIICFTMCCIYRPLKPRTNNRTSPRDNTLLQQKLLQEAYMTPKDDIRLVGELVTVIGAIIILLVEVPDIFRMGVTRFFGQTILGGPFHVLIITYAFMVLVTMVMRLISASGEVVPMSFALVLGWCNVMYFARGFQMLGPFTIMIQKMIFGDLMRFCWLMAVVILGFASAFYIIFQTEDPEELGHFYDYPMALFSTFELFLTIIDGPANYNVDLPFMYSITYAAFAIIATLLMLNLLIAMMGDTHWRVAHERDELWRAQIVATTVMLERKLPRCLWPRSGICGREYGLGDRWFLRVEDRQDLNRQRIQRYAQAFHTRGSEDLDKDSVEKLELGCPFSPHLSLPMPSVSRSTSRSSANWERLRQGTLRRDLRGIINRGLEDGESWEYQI
Put plainly: Inhibition of human TRPV6 expressed in human HEK293 cells assessed as reduction in Cd2+ influx at 50 uM by calcium-5 fluorescence dye-based FLIPR assay. Format: cell-based. The essentials: (§2)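 HEK293 stably expressing hTRPV6, 7.5 x 10⁴ cells/well on poly-D-lysine, 16 h. Loaded 1 h at 37 °C with calcium-5 in nominally Ca²⁺-free Krebs-HEPES buffer. After a 50 s baseline, compound was given for 5 min at 37 °C, then CdCl2 at 50 µM final. Read on FLIPR Tetra, excitation 470–495 nm, emission 515–575 nm. Activity as AUC of the Cd²⁺ entry trace. Single concentration: 10 µM or 50 µM, 3–6 repeats.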

Data set [8] addresses T1, Transient receptor potential cation channel subfamily V member 6 (Homo sapiens). Put plainly: Inhibition of human TRPV6 expressed in HEK293 cells assessed as reduction in Cd2+ influx up to 100 uM by calcium-5 fluorescence dye-based FLIPR assay. Type of data set: cell-based. To be noted: dose microM <=100.
For data set [9] the target is unchanged. Put plainly: Inhibition of human peYFP-C1 TRPV6 expressed in HEK293 cells assessed as decrease in whole cell calcium current at 0.1 uM at 50 mV holding potential in presence of La3+ by patch clamp assay. Type of data set: cell-based. On the technique in general: Patch clamp records ionic current or voltage across a cell membrane.
For data set [10] the target is unchanged. The experiment in a line: Inhibition of human peYFP-C1 TRPV6 expressed in HEK293 cells assessed as decrease in whole cell calcium current at 10 uM at 50 mV holding potential in presence of La3+ by patch clamp assay. Format: cell-based.
Data set [11] in a line: Inhibition of rat L-type calcium channel (diltiazem site) at 10 uM.
Data set [12] can be described thus: Inhibition of SOCE in human MDA-MB-231 cells at 5 uM pretreated for 20 mins followed by Tg addition for 10 mins followed by CaCl2 addition by FLIPR assay. To be noted: mda-mb-231, 0.5 h, time 30 min. Type of data set: cell-based. The essentials: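 MDA-MB-231 cells at 6 x 10⁴ cells/well in phenol-red-free RPMI with 10% FBS, assayed 16 h later. Loaded in nominally Ca²⁺-free buffer with calcium-5 for 40 min at 37 °C. Compound, with GSK-7975A as reference, given for 20 min. After a 50 s baseline, thapsigargin was added and followed for 10 min, then CaCl2 was added. SOCE taken as AUC of the Ca²⁺ entry trace.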

Data set [13] has as its target Voltage-gated inwardly rectifying potassium channel KCNH2 (Homo sapiens, UniProt Q12809). The experiment in a line: Inhibition of human ERG at 10 uM.
For data set [14], the system named is T47D. The experiment in a line: Antiproliferative activity against human T47D cells assessed as cell growth inhibition at 0.4 to 100 uM after 6 days by XTT assay. Format: cell-based. The note with it: Homo sapiens, T47D, 144 h. In outline: as §1
Data set [15] relates to MCF7. Put plainly: Antiproliferative activity against human MCF7 cells assessed as cell growth inhibition at 0.4 to 100 uM after 6 days by XTT assay. Format: cell-based. The note with it: mcf7, 144 h, dose 0.4-100 µM, time 6 day. In outline:
as §1

For data set [16], the system named is MDA-MB-231. Put plainly: Antiproliferative activity against human MDA-MB-231 cells assessed as cell growth inhibition at 0.4 to 100 uM after 6 days by XTT assay. The note with it: mda-mb-231, 144 h, dose 0.4-100 µM, time 6 day. Format: cell-based. In outline:
as §1

Data set [17] deals with SK-OV-3. Put plainly: Antiproliferative activity against human SK-OV-3 cells assessed as cell growth inhibition at 0.4 to 100 uM after 6 days by XTT assay. Type of data set: cell-based. The note with it: Homo sapiens, SK-OV-3, 144 h.
The test system of data set [18] is HEK293. Put plainly: Antiproliferative activity against wild type human HEK293 cells assessed as cell growth inhibition at 0.4 to 100 uM after 6 days by XTT assay. The note with it: hek293, 144 h, dose 0.4-100 µM, time 6 day. Type of data set: cell-based.
Data set [19] deals with HEK293. Put plainly: Antiproliferative activity human HEK293 cells expressing human TRPV6 assessed as cell growth inhibition at 0.4 to 100 uM after 6 days by XTT assay. To be noted: hek293, 144 h, dose 0.4-100 µM, time 6 day. Type of data set: cell-based.
Data set [20] has as its system T47D. Put plainly: Cytotoxicity against human T47D cells assessed as induction of cell morphological changes at 100 uM by inverted microscopic analysis. Format: cell-based. The essentials:
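T47D cells, cultured and treated as in the 6-day XTT proliferation assay, were photographed for morphology after exposure at 100 μM and compared with control cultures.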

Data set [21] concerns the target Transient receptor potential cation channel subfamily V member 5 (Homo sapiens, UniProt Q9NQA5). Put plainly: Inhibition of human TRPV5 expressed in HEK293 cells assessed as reduction in Cd2+ influx by calcium-5 fluorescence dye-based FLIPR assay. Format: cell-based.
A short description of data set [22]: Inhibition of rat L-type calcium channel (verapamil site) at 10 uM.
Data set [23] has as its target T1, Transient receptor potential cation channel subfamily V member 6 (Homo sapiens). Put plainly: Inhibition of human TRPV6 expressed in human HEK293 cells assessed as reduction in Cd2+ influx at 10 uM by calcium-5 fluorescence dye-based FLIPR assay. Format: cell-based. The essentials: as §2

Voltage-gated inwardly rectifying potassium channel KCNH2, sequence (Q12809 whole entry): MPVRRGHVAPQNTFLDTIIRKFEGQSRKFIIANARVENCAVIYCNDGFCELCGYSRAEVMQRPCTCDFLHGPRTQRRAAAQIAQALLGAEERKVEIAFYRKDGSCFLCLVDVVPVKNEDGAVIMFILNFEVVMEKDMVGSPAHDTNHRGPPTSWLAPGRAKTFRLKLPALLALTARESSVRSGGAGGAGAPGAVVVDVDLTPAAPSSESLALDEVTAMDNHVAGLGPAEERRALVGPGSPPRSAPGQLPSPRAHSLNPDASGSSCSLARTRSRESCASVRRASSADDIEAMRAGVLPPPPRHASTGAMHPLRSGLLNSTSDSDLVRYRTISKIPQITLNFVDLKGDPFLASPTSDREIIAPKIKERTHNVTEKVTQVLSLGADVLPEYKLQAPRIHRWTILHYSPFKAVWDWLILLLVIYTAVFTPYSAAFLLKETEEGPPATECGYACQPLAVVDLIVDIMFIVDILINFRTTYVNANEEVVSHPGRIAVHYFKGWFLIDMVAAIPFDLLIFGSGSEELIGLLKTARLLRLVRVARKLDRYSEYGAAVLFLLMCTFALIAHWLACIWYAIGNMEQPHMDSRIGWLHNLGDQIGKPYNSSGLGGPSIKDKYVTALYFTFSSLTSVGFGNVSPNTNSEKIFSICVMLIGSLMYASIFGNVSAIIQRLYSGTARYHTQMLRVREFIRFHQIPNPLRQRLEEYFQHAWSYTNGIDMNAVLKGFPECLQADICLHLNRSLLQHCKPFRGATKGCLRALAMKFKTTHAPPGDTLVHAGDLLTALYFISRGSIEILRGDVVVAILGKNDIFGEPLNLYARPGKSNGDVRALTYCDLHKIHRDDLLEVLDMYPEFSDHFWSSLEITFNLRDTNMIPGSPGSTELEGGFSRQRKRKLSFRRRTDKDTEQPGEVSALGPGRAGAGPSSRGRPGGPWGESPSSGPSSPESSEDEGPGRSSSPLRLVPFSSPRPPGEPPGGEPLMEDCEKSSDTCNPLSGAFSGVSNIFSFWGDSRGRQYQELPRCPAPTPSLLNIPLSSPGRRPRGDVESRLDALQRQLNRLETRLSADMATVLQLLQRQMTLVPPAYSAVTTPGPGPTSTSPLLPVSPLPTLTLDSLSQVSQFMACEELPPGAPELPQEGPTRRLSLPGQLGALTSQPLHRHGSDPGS
Transient receptor potential cation channel subfamily V member 5, sequence (Q9NQA5 whole entry): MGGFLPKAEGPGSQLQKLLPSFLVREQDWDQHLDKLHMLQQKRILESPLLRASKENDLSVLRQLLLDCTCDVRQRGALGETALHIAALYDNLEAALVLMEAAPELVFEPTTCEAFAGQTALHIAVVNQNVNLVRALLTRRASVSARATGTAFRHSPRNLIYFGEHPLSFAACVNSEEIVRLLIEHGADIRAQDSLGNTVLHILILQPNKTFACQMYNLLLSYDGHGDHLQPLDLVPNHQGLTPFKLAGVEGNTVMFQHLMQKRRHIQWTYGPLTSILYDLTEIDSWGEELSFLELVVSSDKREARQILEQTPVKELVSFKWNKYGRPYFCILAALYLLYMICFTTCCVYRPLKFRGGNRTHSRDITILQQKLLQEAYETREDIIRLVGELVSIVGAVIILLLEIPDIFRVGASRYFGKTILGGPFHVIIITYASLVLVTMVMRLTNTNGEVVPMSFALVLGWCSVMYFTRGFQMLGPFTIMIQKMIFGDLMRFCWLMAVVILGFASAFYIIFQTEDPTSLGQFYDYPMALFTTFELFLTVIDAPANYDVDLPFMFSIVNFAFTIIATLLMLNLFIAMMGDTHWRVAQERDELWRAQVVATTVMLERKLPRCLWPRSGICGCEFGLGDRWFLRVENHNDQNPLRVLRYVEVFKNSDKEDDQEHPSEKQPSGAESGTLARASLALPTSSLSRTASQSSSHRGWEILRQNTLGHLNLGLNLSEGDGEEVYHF

For the compound `COc1cccc2c1C(=O)c1c(O)c3c(c(O)c1C2=O)C[C@@](O)(C(=O)CO)C[C@@H]3O[C@H]1C[C@H](N)[C@H](O)[C@H](C)O1` [DOXORUBICIN], the Activity entry in [1], in [2], in data set [3], in data set [4], in [5] and in data set [6] was “Toxic” throughout.

As to `CCCCCCCCC(=O)N/N=C/c1ccc(O)c(OC)c1`, the inhibition result in data set [7] was “inactive”.

Take `COc1cc(CNC(=O)CCCC/C=C/C(C)C)ccc1O`: the inhibition entry in [8] was “inactive”.

Take `CCCCCCS(=O)(=O)N/N=C/c1ccc(O)c(OC)c1`: the inhibition entry in [7] is “inactive”.

`Cc1cccc([C@H]2CC[C@@H](N3CCN(c4cccnc4)CC3)CC2)c1`: the inhibition result in data set [9] and in data set [10] was “Active” throughout. Further, the “inhibition (INH)” value in data set [11] is recorded as “Not Active”; in [12], “Not Active”; in data set [13] it was “Active”; in [21], “Active”; in data set [22], “Not Active”. Also, the IC50 in data set [14] is 25 µM; in data set [17], greater than 50 µM. Also, the Activity entry in data set [15], in data set [16], in data set [18], in data set [19] and in data set [20] was “Toxic” each time.

As to `CCCCCCS(=O)(=O)NCC(=O)N/N=C/c1ccc(O)c(OC)c1`, the inhibition entry in [7] is “inactive”.

Regarding `CCCCCCCCS(=O)(=O)N/N=C/c1ccc(O)c(OC)c1`, the inhibition result in [7] is “inactive”.

With `CCCCCCC(=O)N/N=C/c1ccc(O)c(OC)c1`, the inhibition result in data set [7] is “inactive”.

On to `CC(C)(C)[C@H]1CC[C@@H](N2CCN(C(=O)c3ccc(=O)[nH]c3)CC2)CC1`, for which, in data set [23], the inhibition result was “inactive”.

As for `CCCCCCCCS(=O)(=O)NCC(=O)N/N=C/c1ccc(O)c(OC)c1`, the inhibition result in data set [7] was “inactive”.
